Data from ChEMBL document CHEMBL1124779, “Synthesis and antitumor activity of 1-[[(dialkylamino)alkyl]amino]-4-methyl-5H-pyrido[4,3-b]benzo[e]- and -benzo[g])indoles. A new class of antineoplastic agents” (1990).
Values after ≈ are worked out from the molar mass of the structure shown.

Experiments:
[1] = Cytotoxicity in the multiple tumor disk diffusion soft agar assay at the dose of 15 ug/disk against solid tumor C38.; assay type: functional, Mus musculus
Method in brief: (§1)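 Soft agar disk diffusion: bottom layer 0.8% noble agar, top layer 0.47% noble agar, both in 1:1 CMRL-Fischer medium with 11% horse serum. Top layer seeded with 5×10^3 L1210 cells or 10^6 solid tumor cells (C38, PO3). Drug applied on a dried 6-mm filter-paper disk. Incubation 7-11 days. Inhibition zone measured by inverted microscope, in units (1 unit = 30 μm).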

L1210 [2] = assay: Tested for cytotoxicity in the multiple tumor disk diffusion soft agar assay at the dose of 15 ug/disk against leukemia L1210; range is 450-525; assay type: functional, Mus musculus; method in brief: as §1
L1210 [3] = assay: Cytotoxicity in the multiple tumor disk diffusion soft agar assay at the dose of 15 ug/disk against leukemia L1210; assay type: functional, Mus musculus; method in brief: as §1
[4] = Cytotoxicity in the multiple tumor disk diffusion soft agar assay at the dose of 15 ug/disk against solid tumor PO3; assay type: functional, Mus musculus; method in brief: as §1
P388 [5] = assay: In vivo T/C (survival time treated/survival time control x 100) was determined against P388 leukemia cells at 40 mg/Kg; assay type: functional, Mus musculus
Method in brief: (§2)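 B6D2 F1 mice, at least five per group, were inoculated ip on day 0 with 10^6 viable P388 cells (25 mL/kg). Compounds were dissolved in distilled water and given ip (25 mL/kg) daily on days 1–4. Mortality was checked daily, with necropsy of dead animals. T/C×100 was median survival, treated versus control. Survivors beyond 50 days counted as cured and were excluded from the median.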

P388 [6] = assay: In vitro cytotoxicity was determined against P388 leukemia cells; assay type: functional; conditions: Mus musculus, read-out: ID50 (the source's name)
Method in brief: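 P388 cells in exponential growth, RPMI 1640 with 2 mM glutamine, 10 μM 2-mercaptoethanol and 10% FCS, 5% CO2, 37 °C. Cells at 10^5 cells/mL. Drugs in distilled water added on day 0. Cells counted by Coulter counter after 96 h. ID50 (μg/mL, 50% inhibition of proliferation) estimated by regression of concentration/response data.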

L1210 [7] = assay: Tested for cytotoxicity in the multiple tumor disk diffusion soft agar assay at the dose of 15 ug/disk against leukemia L1210; range is 550-680; assay type: functional, Mus musculus; method in brief: as §1
L1210 [8] = assay: Tested for cytotoxicity in the multiple tumor disk diffusion soft agar assay at the dose of 15 ug/disk against leukemia L1210; range is 450-500; assay type: functional, Mus musculus; method in brief: as §1
P388 [9] = assay: In vivo T/C (survival time treated/survival time control x 100) was determined against P388 leukemia cells at 20 mg/Kg; assay type: functional, Mus musculus; method in brief: as §2
[10] = Tested for cytotoxicity in the multiple tumor disk diffusion soft agar assay at the dose of 15 ug/disk against solid tumor C38; U = 32 uM; assay type: functional, Mus musculus; method in brief: as §1
L1210 [11] = assay: Tested for cytotoxicity in the multiple tumor disk diffusion soft agar assay at the dose of 15 ug/disk against leukemia L1210; range is 300-380; assay type: functional, Mus musculus; method in brief: as §1
[12] = Tested for cytotoxicity in the multiple tumor disk diffusion soft agar assay at the dose of 15 ug/disk against solid tumor PO3; assay type: functional, Mus musculus; method in brief: as §1
L1210 [13] = assay: Tested for cytotoxicity in the multiple tumor disk diffusion soft agar assay at the dose of 15 ug/disk against leukemia L1210; U = 32 uM; assay type: functional, Mus musculus; method in brief: as §1
P388 [14] = assay: In vivo T/C (survival time treated/survival time control x 100) was determined against P388 leukemia cells at 10 mg/Kg; assay type: functional, Mus musculus; method in brief: as §2
L1210 [15] = assay: Tested for cytotoxicity in the multiple tumor disk diffusion soft agar assay at the dose of 15 ug/disk against leukemia L1210; range is 500-580; assay type: functional, Mus musculus; method in brief: as §1
[16] = Tested for cytotoxicity in the multiple tumor disk diffusion soft agar assay at the dose of 15 ug/disk against solid tumor PO3; U = […]; assay type: functional, Mus musculus; method in brief: as §1
L1210 [17] = assay: Tested for cytotoxicity in the multiple tumor disk diffusion soft agar assay at the dose of 15 ug/disk against leukemia L1210; range is 290-350; assay type: functional, Mus musculus; method in brief: as §1

COc1ccc2c(ccc3[nH]c4c(C)cnc(NCC(C)CN(C)C)c4c32)c1 (stereo unspecified)
Cytotoxicity [1]: 425 U | Cytotoxicity (L1210 [2]): 450 U | Cytotoxicity (L1210 [3]): 425 U | Cytotoxicity [4]: 375 U | T/C x100 (P388 [5]): 151 | IC50 (P388 [6]): 0.55 µg/mL (≈ 1.46 µM)

COc1ccc2c(ccc3c2c2c(NCCCN(C)C)ncc(C)c2n3C)c1
Cytotoxicity [1]: 325 U | Cytotoxicity (L1210 [7]): 550 U | Cytotoxicity (L1210 [3]): 425 U | Cytotoxicity [4]: 200 U | T/C x100 (P388 [5]): 150 | IC50 (P388 [6]): 0.5 µg/mL (≈ 1.33 µM)

CCN(CC)CCCNc1ncc(C)c2c1c1c3ccc(OC)cc3ccc1n2C
Cytotoxicity (L1210 [8]): 450 U | Cytotoxicity [1]: 325 U | Cytotoxicity (L1210 [3]): 400 U | Cytotoxicity [4]: 375 U | T/C x100 (P388 [5]): 143 | IC50 (P388 [6]): 0.75 µg/mL (≈ 1.85 µM)

CCN(CC)CCCNc1ncc(C)c2c1c1ccc3ccccc3c1n2C
T/C x100 (P388 [9]): 108 | Cytotoxicity [10]: 500 U | Cytotoxicity (L1210 [11]): 300 U | IC50 (P388 [6]): 0.375 µg/mL (≈ 1 µM) | Cytotoxicity [12]: 200 U | Cytotoxicity (L1210 [13]): 450 U

Cc1cnc(NCCCN(C)C)c2c3ccc4ccccc4c3n(C)c12
T/C x100 (P388 [14]): 119 | Cytotoxicity (L1210 [15]): 500 U | Cytotoxicity (L1210 [3]): 450 U | Cytotoxicity [10]: 480 U | IC50 (P388 [6]): 0.375 µg/mL (≈ 1.08 µM) | Cytotoxicity [16]: 325 U

COc1cccc2c1ccc1c3c(NCCCN(C)C)ncc(C)c3n(C)c21
Cytotoxicity (L1210 [17]): 290 U | Cytotoxicity [10]: 675 U | T/C x100 (P388 [5]): 130 | IC50 (P388 [6]): 0.75 µg/mL (≈ 1.99 µM) | Cytotoxicity [16]: 275 U | Cytotoxicity (L1210 [13]): 375 U
